According to ChEMBL document CHEMBL5724801, “EUbOPEN Chemogenomics Library - Multiplex” (2024):
Values joined by “and” are separate entries in the source; they are usually repeats but may differ in a detail not shown here. Equal values may be shown once.

Tested on: U2OS
Experiment: Multiplex assay against U2OS
Type: toxicity, cell-based
Details: human
Outline: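 Cells stained live at seeding with Hoechst33342, BioTracker Green Microtubule Cytoskeleton Dye, MitoTracker Red and Annexin V Alexa Fluor 680 were imaged on a CQ1 microscope at 37°C and 5% CO2 after compound addition. Their classification by CellPathfinder machine-learning gating ran from Hoechst high-intensity objects versus normal cells, to healthy, pyknosed or fragmented nuclei among normal cells, to mitotic or apoptotic among pyknosed cells. Tubulin, mitochondrial-mass and membrane-permeability phenotypes are per cents of healthy-nucleus cells.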

[1] = 12 h, 1 µM, compound concentration 1 uM
[2] = 12 h, 10 µM, compound concentration 10 uM
[3] = 24 h, 1 µM, compound concentration 1 uM
[4] = 24 h, 10 µM, compound concentration 10 uM
[5] = 48 h, 1 µM, compound concentration 1 uM
[6] = 48 h, 10 µM, compound concentration 10 uM

C[C@H](C[C@H](N)C(=O)O)C(=O)O [2S,4R-4-METHYLGLUTAMATE]
Population Apoptotic (%) [1]: 31.91% and 61.54%
Population Fragmented Nuclei (%) [1]: 3.36% and 4%
Population Healthy Nuclei (%) [1]: 85.37% and 85.6%
Population Hoechst High Intensity Objects (%) [1]: 0%
Population Membrane Permeable-Phenotype (%) [1]: 2.25% and 5.61%
Population Mitochondria Different-Phenotype (%) [1]: 0% and 3.74%
Population Mitotic Cells (%) [1]: 68.09% and 38.46%
Population Normal (%) [1]: 100%
Population Pyknosed Nuclei (%) [1]: 11.27% and 10.4%
Population Tubulin-Different-Phenotype (%) [1]: 0.28% and 0%
Population Apoptotic (%) [2]: 36.84% and 47.06%
Population Fragmented Nuclei (%) [2]: 0.57% and 3.31%
Population Healthy Nuclei (%) [2]: 88.51% and 85.43%
Population Hoechst High Intensity Objects (%) [2]: 0%
Population Membrane Permeable-Phenotype (%) [2]: 1.95% and 3.88%
Population Mitochondria Different-Phenotype (%) [2]: 0.32% and 6.98%
Population Mitotic Cells (%) [2]: 63.16% and 52.94%
Population Normal (%) [2]: 100%
Population Pyknosed Nuclei (%) [2]: 10.92% and 11.26%
Population Tubulin-Different-Phenotype (%) [2]: 3.25% and 0.78%
Total Cell Count [2]: 348 and 151
Population Apoptotic (%) [3]: 54.55% and 80%
Population Fragmented Nuclei (%) [3]: 3.12% and 6.67%
Population Healthy Nuclei (%) [3]: 86.79% and 84.24%
Population Hoechst High Intensity Objects (%) [3]: 0% and 0.6%
Population Membrane Permeable-Phenotype (%) [3]: 1.48% and 3.6%
Population Mitochondria Different-Phenotype (%) [3]: 0% and 5.04%
Population Mitotic Cells (%) [3]: 45.45% and 20%
Population Normal (%) [3]: 100% and 99.4%
Population Pyknosed Nuclei (%) [3]: 10.09% and 9.09%
Population Tubulin-Different-Phenotype (%) [3]: 0.42% and 0%
Population Apoptotic (%) [4]: 38.3% and 31.25%
Population Fragmented Nuclei (%) [4]: 0.43% and 1.99%
Population Healthy Nuclei (%) [4]: 89.42% and 90.05%
Population Hoechst High Intensity Objects (%) [4]: 0.22% and 0%
Population Membrane Permeable-Phenotype (%) [4]: 1.45% and 3.31%
Population Mitochondria Different-Phenotype (%) [4]: 0.48% and 3.87%
Population Mitotic Cells (%) [4]: 61.7% and 68.75%
Population Normal (%) [4]: 99.78% and 100%
Population Pyknosed Nuclei (%) [4]: 10.15% and 7.96%
Population Tubulin-Different-Phenotype (%) [4]: 1.45% and 0.55%
Total Cell Count [4]: 464 and 201
Population Apoptotic (%) [5]: 50% and 51.52%
Population Fragmented Nuclei (%) [5]: 3.72% and 3.91%
Population Healthy Nuclei (%) [5]: 89.03% and 84.34%
Population Hoechst High Intensity Objects (%) [5]: 0%
Population Membrane Permeable-Phenotype (%) [5]: 1.47% and 2.11%
Population Mitochondria Different-Phenotype (%) [5]: 0% and 2.95%
Population Mitotic Cells (%) [5]: 50% and 48.48%
Population Normal (%) [5]: 100%
Population Pyknosed Nuclei (%) [5]: 7.24% and 11.74%
Population Tubulin-Different-Phenotype (%) [5]: 1.02% and 1.27%
Population Apoptotic (%) [6]: 54.05% and 54.84%
Population Fragmented Nuclei (%) [6]: 2.19% and 2.47%
Population Healthy Nuclei (%) [6]: 89.7% and 89.01%
Population Hoechst High Intensity Objects (%) [6]: 0%
Population Membrane Permeable-Phenotype (%) [6]: 1.1% and 1.23%
Population Mitochondria Different-Phenotype (%) [6]: 0.12% and 1.23%
Population Mitotic Cells (%) [6]: 45.95% and 45.16%
Population Normal (%) [6]: 100%
Population Pyknosed Nuclei (%) [6]: 8.11% and 8.52%
Population Tubulin-Different-Phenotype (%) [6]: 1.47% and 0.31%
Total Cell Count [6]: 913 and 364

COc1c(Nc2ccc(S(C)(=O)=O)nc2C)ncnc1OC1CCN(C(=O)OC(C)C)CC1 [ADP-597]
Population Apoptotic (%) [1]: 82% and 75%
Population Fragmented Nuclei (%) [1]: 23% and 13%
Population Healthy Nuclei (%) [1]: 68% and 78%
Population Hoechst High Intensity Objects (%) [1]: 2% and 3%
Population Membrane Permeable-Phenotype (%) [1]: 7% and 11%
Population Mitochondria Different-Phenotype (%) [1]: 1%
Population Mitotic Cells (%) [1]: 17% and 25%
Population Normal (%) [1]: 97% and 96%
Population Pyknosed Nuclei (%) [1]: 8%
Population Tubulin-Different-Phenotype (%) [1]: 5% and 2%
Total Cell Count [1]: 208 and 95
Population Apoptotic (%) [2]: 93% and 85%
Population Fragmented Nuclei (%) [2]: 27% and 10%
Population Healthy Nuclei (%) [2]: 60% and 77%
Population Hoechst High Intensity Objects (%) [2]: 8% and 4%
Population Membrane Permeable-Phenotype (%) [2]: 7%
Population Mitochondria Different-Phenotype (%) [2]: 2% and 3%
Population Mitotic Cells (%) [2]: 6% and 14%
Population Normal (%) [2]: 91% and 95%
Population Pyknosed Nuclei (%) [2]: 11%
Population Tubulin-Different-Phenotype (%) [2]: 4% and 1%
Total Cell Count [2]: 266 and 128
Population Apoptotic (%) [3]: 88% and 80%
Population Fragmented Nuclei (%) [3]: 24% and 12%
Population Healthy Nuclei (%) [3]: 67% and 79%
Population Hoechst High Intensity Objects (%) [3]: 3%
Population Membrane Permeable-Phenotype (%) [3]: 7% and 8%
Population Mitochondria Different-Phenotype (%) [3]: 3%
Population Mitotic Cells (%) [3]: 11% and 20%
Population Normal (%) [3]: 96%
Population Pyknosed Nuclei (%) [3]: 7% and 8%
Population Tubulin-Different-Phenotype (%) [3]: 3% and 5%
Total Cell Count [3]: 239 and 129
Population Apoptotic (%) [4]: 88% and 83%
Population Fragmented Nuclei (%) [4]: 30% and 11%
Population Healthy Nuclei (%) [4]: 61% and 80%
Population Hoechst High Intensity Objects (%) [4]: 6% and 5%
Population Membrane Permeable-Phenotype (%) [4]: 8% and 6%
Population Mitochondria Different-Phenotype (%) [4]: 2% and 4%
Population Mitotic Cells (%) [4]: 12% and 16%
Population Normal (%) [4]: 93% and 94%
Population Pyknosed Nuclei (%) [4]: 8%
Population Tubulin-Different-Phenotype (%) [4]: 4% and 1%
Total Cell Count [4]: 305 and 155
Population Apoptotic (%) [5]: 80% and 81%
Population Fragmented Nuclei (%) [5]: 19% and 20%
Population Healthy Nuclei (%) [5]: 72% and 67%
Population Hoechst High Intensity Objects (%) [5]: 2%
Population Membrane Permeable-Phenotype (%) [5]: 6% and 5%
Population Mitochondria Different-Phenotype (%) [5]: 5% and 4%
Population Mitotic Cells (%) [5]: 19% and 18%
Population Normal (%) [5]: 97%
Population Pyknosed Nuclei (%) [5]: 7% and 12%
Population Tubulin-Different-Phenotype (%) [5]: 2%
Total Cell Count [5]: 339 and 185
Population Apoptotic (%) [6]: 79% and 92%
Population Fragmented Nuclei (%) [6]: 24% and 10%
Population Healthy Nuclei (%) [6]: 62% and 77%
Population Hoechst High Intensity Objects (%) [6]: 6% and 3%
Population Membrane Permeable-Phenotype (%) [6]: 6% and 4%
Population Mitochondria Different-Phenotype (%) [6]: 4% and 0%
Population Mitotic Cells (%) [6]: 20% and 8%
Population Normal (%) [6]: 93% and 96%
Population Pyknosed Nuclei (%) [6]: 13% and 11%
Population Tubulin-Different-Phenotype (%) [6]: 2%
Total Cell Count [6]: 356 and 223
